The text below walks through data of ChEMBL document CHEMBL1140733, “Comprehensive study of sansalvamide A derivatives and their structure-activity relationships against drug-resistant colon cancer cell lines” (J Med Chem, 2008).

Peptide text beside a SMILES is read from it.

In test [1] the test system is HCT-116. The test is described as follows: Cytotoxicity against multidrug-resistant human HCT116 cells by thymidine incorporation assay. It is filed as functional, cell-based. A digest of the protocol:
(§1)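 Cells (3000/well) were plated in IMDM (HCT-116), RPMI 1640 (HCT-15) or MEM (WS-1), each with L-glutamine, 10% FBS and 0.1% penicillin-streptomycin. Compounds in DMSO (1% in all wells) were added after about 6 h and left for 72 h, with 3H-thymidine pulsed for the last 16 h. Uptake was scintillation-counted against DMSO controls. IC50 came from four-concentration curves, three experiments in quadruplicate.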

Test [2] deals with HCT-15. Nature of the test: Cytotoxicity against multidrug-resistant human HCT15 cells by thymidine incorporation assay. The format is functional, cell-based. A digest of the protocol:
as §1

Test [3] deals with HCT-116. Nature of the test: Cytotoxicity against multidrug-resistant human HCT116 cells at 1 uM by thymidine incorporation assay. It is filed as functional. A digest of the protocol:
(§2)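 HCT-116 cells were grown in IMDM and HCT-15 in RPMI 1640, each with L-glutamine, 10% FBS and penicillin-streptomycin, at 3000 cells/well. Compound was applied at 1 µM in 1% DMSO for 72 h total, with 3H-thymidine added for the final 16 h. Percent growth inhibition versus DMSO controls was scintillation-counted, averaging three wells in each of three assays.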
In general terms: Dividing cells build labelled thymidine or BrdU into new DNA.

For test [4], the system named is HCT-15. Nature of the test: Cytotoxicity against multidrug-resistant human HCT15 cells at 1 uM by thymidine incorporation assay. The format is functional. A digest of the protocol: as §2
Test [5] in a line: Cytotoxicity against human WS1 cells by thymidine incorporation assay. The format is cell-based. The procedure, abridged: as §1
Test [6] deals with HCT-116. Nature of the test: Selectivity for multidrug-resistant human HCT116 cells over human WS1 cells. It is filed as functional.
The subject of test [7] is HCT-15. Nature of the test: Selectivity for multidrug-resistant human HCT15 cells over human WS1 cells. The format is functional.

For orientation: IC50 means the midpoint of a concentration-inhibition curve. Low values mean inhibition by little substance, high ones a need for much substance. By inhibition is commonly meant how much of the control response was suppressed. Lower therefore signals little suppression. For `CC(C)C[C@@H]1NC(=O)[C@H](Cc2ccccc2)NC(=O)[C@H](CC(C)C)NC(=O)[C@H](C(C)C)NC(=O)[C@H](CC(C)C)NC1=O` (HELM PEPTIDE1{F.L.L.V.L}$PEPTIDE1,PEPTIDE1,1:R1-5:R2$$$V2.0), the half-maximal inhibitory concentration (IC50) with HCT-116 [1] was 25000 nM; with HCT-15 [2], 46000 nM; in test [5] it was 200 µM. Also, the results for the inhibition at 1 µM in the test with HCT-116 [3] and in the test with HCT-15 [4] were 28% and 10%, respectively.
As for `CC(C)C[C@@H]1NC(=O)[C@H](Cc2ccccc2)NC(=O)[C@@H](Cc2ccccc2)N(C)C(=O)[C@H](C(C)C)NC(=O)[C@H](CC(C)C)NC1=O`, the IC50 with HCT-116 [1] was 800 nM; in the test with HCT-15 [2] it was 700 nM; in test [5], 200 µM. Further, the inhibition at 1 µM with HCT-116 [3] was found to be 59%; with HCT-15 [4], 57%. In addition, the “Ratio IC50” value with HCT-116 [6] and in the test with HCT-15 [7] was above 250 throughout.
Take `CC(C)C[C@@H]1NC(=O)[C@H](C(C)C)NC(=O)[C@H](CC(C)C)NC(=O)[C@@H](CC(C)C)N(C)C(=O)[C@H](Cc2ccccc2)NC1=O` (HELM PEPTIDE1{[CC(C)C[C@H](C(=O)[*:2])N(C)[*:1]].L.V.L.F}$PEPTIDE1,PEPTIDE1,1:R1-5:R2$$$V2.0): the IC50 with HCT-116 [1] was found to be 2000 nM; in the test on HCT-15 [2] it was 1200 nM; in test [5], 200 µM. Also, the inhibition at 1 µM stood at 42% in the test with HCT-116 [3] and 48% in the test with HCT-15 [4].
